Tested on: HEK-293T
Assay: Multiplex assay against HEK293T;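 as to Population Tubulin-Different-Phenotype (%): share of the cells with healthy nuclei that show this phenotype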
Format: toxicity, cell-based
Conditions: human
Summary of the method: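 On a CQ1 microscope at 37°C and 5% CO2, live cells were imaged after compound addition. They had been stained at seeding with Hoechst33342, BioTracker Green Microtubule Cytoskeleton Dye, MitoTracker Red and Annexin V Alexa Fluor 680. CellPathfinder machine-learning gating assigned cells to Hoechst high-intensity objects or normal cells, normal cells to healthy, pyknosed or fragmented nuclei, and pyknosed cells to mitotic or apoptotic. Tubulin, mitochondrial-mass and membrane-permeability phenotypes are per cents of healthy-nucleus cells.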

[1] = 12 h, 1 µM, compound concentration 1 uM, replicate 1
[2] = 12 h, 1 µM, compound concentration 1 uM, replicate 2
[3] = 12 h, 10 µM, compound concentration 10 uM, replicate 1
[4] = 12 h, 10 µM, compound concentration 10 uM, replicate 2
[5] = 24 h, 1 µM, compound concentration 1 uM, replicate 1
[6] = 24 h, 1 µM, compound concentration 1 uM, replicate 2
[7] = 24 h, 10 µM, compound concentration 10 uM, replicate 1
[8] = 24 h, 10 µM, compound concentration 10 uM, replicate 2
[9] = 48 h, 1 µM, compound concentration 1 uM, replicate 1
[10] = 48 h, 1 µM, compound concentration 1 uM, replicate 2
[11] = 48 h, 10 µM, compound concentration 10 uM, replicate 1
[12] = 48 h, 10 µM, compound concentration 10 uM, replicate 2

## Cc1ccc(C(=O)Nc2cccc(C(F)(F)F)c2)cc1Nc1nc(-c2cccnc2)nc2c1cnn2C
[1]
  Population Apoptotic (%): 63%
  Population Fragmented Nuclei (%): 15%
  Population Healthy Nuclei (%): 33%
  Population Hoechst High Intensity Objects (%): 19%
  Population Membrane Permeable-Phenotype (%): 1%
  Population Mitochondria Different-Phenotype (%): 94%
  Population Mitotic Cells (%): 36%
  Population Normal (%): 80%
  Population Pyknosed Nuclei (%): 50%
  Population Tubulin-Different-Phenotype (%): 94%
  Total Cell Count: 318
[2]
  Population Apoptotic (%): 27%
  Population Fragmented Nuclei (%): 7%
  Population Healthy Nuclei (%): 25%
  Population Hoechst High Intensity Objects (%): 9%
  Population Membrane Permeable-Phenotype (%): 7%
  Population Mitochondria Different-Phenotype (%): 52%
  Population Mitotic Cells (%): 72%
  Population Normal (%): 90%
  Population Pyknosed Nuclei (%): 66%
  Population Tubulin-Different-Phenotype (%): 89%
  Total Cell Count: 162
[3]
  Population Apoptotic (%): 86%
  Population Fragmented Nuclei (%): 16%
  Population Healthy Nuclei (%): 7%
  Population Hoechst High Intensity Objects (%): 19%
  Population Membrane Permeable-Phenotype (%): 8%
  Population Mitochondria Different-Phenotype (%): 91%
  Population Mitotic Cells (%): 13%
  Population Normal (%): 80%
  Population Pyknosed Nuclei (%): 75%
  Population Tubulin-Different-Phenotype (%): 91%
  Total Cell Count: 200
[4]
  Population Apoptotic (%): 78%
  Population Fragmented Nuclei (%): 5%
  Population Healthy Nuclei (%): 13%
  Population Hoechst High Intensity Objects (%): 5%
  Population Membrane Permeable-Phenotype (%): 4%
  Population Mitochondria Different-Phenotype (%): 96%
  Population Mitotic Cells (%): 21%
  Population Normal (%): 94%
  Population Pyknosed Nuclei (%): 81%
  Population Tubulin-Different-Phenotype (%): 92%
  Total Cell Count: 190
[5]
  Population Apoptotic (%): 64%
  Population Fragmented Nuclei (%): 14%
  Population Healthy Nuclei (%): 38%
  Population Hoechst High Intensity Objects (%): 16%
  Population Membrane Permeable-Phenotype (%): 2%
  Population Mitochondria Different-Phenotype (%): 92%
  Population Mitotic Cells (%): 35%
  Population Normal (%): 83%
  Population Pyknosed Nuclei (%): 46%
  Population Tubulin-Different-Phenotype (%): 90%
  Total Cell Count: 330
[6]
  Population Apoptotic (%): 51%
  Population Fragmented Nuclei (%): 7%
  Population Healthy Nuclei (%): 43%
  Population Hoechst High Intensity Objects (%): 6%
  Population Membrane Permeable-Phenotype (%): 11%
  Population Mitochondria Different-Phenotype (%): 64%
  Population Mitotic Cells (%): 48%
  Population Normal (%): 93%
  Population Pyknosed Nuclei (%): 48%
  Population Tubulin-Different-Phenotype (%): 97%
  Total Cell Count: 172
[7]
  Population Apoptotic (%): 89%
  Population Fragmented Nuclei (%): 16%
  Population Healthy Nuclei (%): 10%
  Population Hoechst High Intensity Objects (%): 22%
  Population Membrane Permeable-Phenotype (%): 0%
  Population Mitochondria Different-Phenotype (%): 100%
  Population Mitotic Cells (%): 10%
  Population Normal (%): 77%
  Population Pyknosed Nuclei (%): 72%
  Population Tubulin-Different-Phenotype (%): 100%
  Total Cell Count: 225
[8]
  Population Apoptotic (%): 85%
  Population Fragmented Nuclei (%): 5%
  Population Healthy Nuclei (%): 24%
  Population Hoechst High Intensity Objects (%): 4%
  Population Membrane Permeable-Phenotype (%): 4%
  Population Mitochondria Different-Phenotype (%): 95%
  Population Mitotic Cells (%): 14%
  Population Normal (%): 95%
  Population Pyknosed Nuclei (%): 70%
  Population Tubulin-Different-Phenotype (%): 95%
  Total Cell Count: 205
[9]
  Population Apoptotic (%): 52%
  Population Fragmented Nuclei (%): 21%
  Population Healthy Nuclei (%): 45%
  Population Hoechst High Intensity Objects (%): 15%
  Population Membrane Permeable-Phenotype (%): 4%
  Population Mitochondria Different-Phenotype (%): 74%
  Population Mitotic Cells (%): 47%
  Population Normal (%): 84%
  Population Pyknosed Nuclei (%): 33%
  Population Tubulin-Different-Phenotype (%): 88%
  Total Cell Count: 371
[10]
  Population Apoptotic (%): 47%
  Population Fragmented Nuclei (%): 6%
  Population Healthy Nuclei (%): 63%
  Population Hoechst High Intensity Objects (%): 9%
  Population Membrane Permeable-Phenotype (%): 8%
  Population Mitochondria Different-Phenotype (%): 43%
  Population Mitotic Cells (%): 52%
  Population Normal (%): 90%
  Population Pyknosed Nuclei (%): 30%
  Population Tubulin-Different-Phenotype (%): 96%
  Total Cell Count: 230
[11]
  Population Apoptotic (%): 86%
  Population Fragmented Nuclei (%): 23%
  Population Healthy Nuclei (%): 15%
  Population Hoechst High Intensity Objects (%): 20%
  Population Membrane Permeable-Phenotype (%): 6%
  Population Mitochondria Different-Phenotype (%): 100%
  Population Mitotic Cells (%): 13%
  Population Normal (%): 79%
  Population Pyknosed Nuclei (%): 60%
  Population Tubulin-Different-Phenotype (%): 96%
  Total Cell Count: 258
[12]
  Population Apoptotic (%): 89%
  Population Fragmented Nuclei (%): 8%
  Population Healthy Nuclei (%): 29%
  Population Hoechst High Intensity Objects (%): 7%
  Population Membrane Permeable-Phenotype (%): 1%
  Population Mitochondria Different-Phenotype (%): 93%
  Population Mitotic Cells (%): 10%
  Population Normal (%): 92%
  Population Pyknosed Nuclei (%): 61%
  Population Tubulin-Different-Phenotype (%): 93%
  Total Cell Count: 209

— ChEMBL document CHEMBL4689842, “EUbOPEN Chemogenomics Library wave 1” (2021)
